The text below walks through data of ChEMBL document CHEMBL3526154, “Metabolism, pharmacokinetics, tissue distribution, and stability studies of the prodrug analog of an anti-hepatitis B virus dinucleoside phosphorothioate” (Drug Metab Dispos, 2012).

Data set [1] is described as follows: Drug excretion in female Sprague-Dawley rat feces at 10 mg/kg, iv administered as bolus dose measured at 0 to 24 hrs post-dose by liquid scintillation counting analysis. As to conditions: in vivo. The data set is classed as ADME, organism-based. On the set-up: dose 10 mg/kg, route intravenous. Put shortly: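 Single [³⁵S]-prodrug dose to rats, i.v. tail-vein bolus (PEG 400/saline vehicle) or oral gavage (citric acid buffer pH 2.5), 5 ml/kg. Urine and feces collected ~1, 4 and 24 h postdose. Radioactivity counted by liquid scintillation and expressed as % of administered dose. Mean and S.D. from nine rats per sex.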

For the next data set, the system named is Rattus norvegicus. Briefly: Drug recovery in male Sprague-Dawley rat at 10 mg/kg, iv administered as bolus dose measured after 24 hrs by liquid scintillation counting analysis. The data set is classed as ADME, organism-based. Set-up: dose 10 mg/kg, route intravenous. The conditions noted are these: in vivo. In a few lines: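 Rats got a single i.v. bolus or oral gavage dose of [³⁵S]-prodrug at 5 ml/kg over a 24 h study. Radioactivity in blood, tissues, carcass, urine and feces measured by liquid scintillation counting. Total recovery given as % of administered dose at 24 h.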

Each structure is given as a SMILES string.

The molecule `CO[C@@H]1[C@H](OP(=O)(OC[C@H]2O[C@@H](n3cnc4c(N)ncnc43)C[C@@H]2O)[35S]COC(=O)OC(C)C)[C@@H](CO)O[C@H]1n1ccc(=O)[nH]c1=O` (some centres not stated) came in with a Drug excretion in data set [1] of 9.44%. This molecule also returned a Drug recovery in the data set on Rattus norvegicus of 83.7%.
